HNF4A DNA FP: change in binding of human HNF4A to DNA, primary screen, biochemical, fluorescence polarization, FITC-DNA; AID 1224865, 2016; 0.3% of 360,000 active; activity change, % at 10 µM; 1 h; in the data active means activity change above about 30%, passing the limit was not always enough
Target sequence (P41235 whole entry, looked up): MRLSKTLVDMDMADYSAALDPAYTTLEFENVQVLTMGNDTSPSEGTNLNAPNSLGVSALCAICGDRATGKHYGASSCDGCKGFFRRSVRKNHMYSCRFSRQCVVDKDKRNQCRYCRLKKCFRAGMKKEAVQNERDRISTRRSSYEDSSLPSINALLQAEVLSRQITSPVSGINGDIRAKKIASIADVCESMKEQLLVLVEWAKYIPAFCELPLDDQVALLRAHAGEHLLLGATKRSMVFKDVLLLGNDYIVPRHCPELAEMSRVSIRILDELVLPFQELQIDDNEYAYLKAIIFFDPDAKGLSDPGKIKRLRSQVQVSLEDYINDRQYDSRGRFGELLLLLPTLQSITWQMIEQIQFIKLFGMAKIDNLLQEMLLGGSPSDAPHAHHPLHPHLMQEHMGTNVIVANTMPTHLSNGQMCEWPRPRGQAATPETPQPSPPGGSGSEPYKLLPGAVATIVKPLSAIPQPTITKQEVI
Rpn11 inh: Rpn11 (PSMD14) deubiquitinase inhibitors, primary screen, biochemical, fluorescence polarization, uHTS; human 26S proteasome, Ub4-pepOG fluorescence polarization; 20S core pre-blocked with epoxomicin; inhibition, % at 20 µM; 0.59% of 360,000 active; AID 588493, 2011;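 active means inhibition at 20 µM, scaled to each plate's controls, above about 33%, limit read from the data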
XiGFP reactiv: activators of inactive X chromosome reactivation, primary screen, imaging, XiGFP fibroblasts, GFP high-content imaging, set 2. AID 743238, 2013. XiGFP mouse fibroblasts, % GFP-positive cells imaging, 3 d; cells co-treated with 5-aza-dC sensitizer; scaled so ellipticine positive control = 100%. 0.055% of 360,000 active. activation, % at 7.58 µM;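 active means mean normalized replicate activation at least 10% and every replicate at or above 10%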;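 further: 0% = median of on-plate neutral control wells and 100% = ellipticine 6 µM median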
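material = 68-5-11 XiGFP fibroblast line | medium = DMEM plus 5-aza-dC sensitizer | schedule = 3 days compound exposure | benchmarks = positive control ellipticine, 6 µM final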
CSN inh: inhibitors of CSN-mediated cullin deneddylation, primary screen, biochemical, fluorescence polarization, uHTS | Purified CSN, SCF-Nedd8-OG deneddylation | COP9 signalosome complex subunit 5 (Homo sapiens), Q92905 | AID 651999, 2013 | inhibition, % at 12.5 µM | 0.38% of 360,000 active;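 active means pattern-corrected inhibition above about 35%, with an unprinted fluorescence ratio check between 0.5 and 1.5, limit read from the data, passing the limit was not always enough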;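 further: 0% = enzyme with substrate and 100% = substrate without enzyme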
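Assay system: purified human Csn5 enzyme expressed in HEK293T cells; measure: % inhibition; also added: SCFSkp2-Nedd8OG substrate at 10 nM final; technique: fluorescence polarization; times: reaction 90 min, room temperature; medium: Tris buffer pH 7.5, NaCl, DTT, Tween-20, trehalose, ovalbumin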
TPT1 inhibitor: Candida albicans TPT1 enzyme inhibitors, primary screen, biochemical, fluorescence polarization | tRNA 2'-phosphotransferase TPT1 (Candida albicans SC5314) | recombinant caTPT1, FP RNA substrate dephosphorylation | inhibition, % at 5 µM | 0.81% of 300,000 active | AID 1962, 2009;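 active means inhibition above the mean of all tested compounds plus 3 SD, set per screening campaign, cut at about 24% in these data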;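 further: plate controls were DMSO alone for no effect and ferristatin control at 100 nM for full effect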
aDG glyco up: activators of alpha-DG glycosylation, primary screen, uHTS, Pro5-aDG cells, AlphaScreen | activation, % at 10 µM | alpha-DG glycosylation AlphaScreen (IIH6); 0% Pro5, 100% B10-LARGE cell signal | 0.22% of 360,000 active;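 active means activation of at least 8% versus controls, or a plate z-score of at least 8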;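 further: Pro5 are CHO cells carrying HIG-tagged alpha-DG that lacks glycosylation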
TPT1 inh confirm: Candida albicans TPT1 inhibitors, confirmation, biochemical, fluorescence polarization, triplicate | shares compounds with TPT1 inhibitor | AID 2149, 2009 | inhibition, % at 5 µM | 74% of 2,400 active | recombinant caTPT1, RNase T1 coupled;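 active means inhibition above the primary screen limit, the mean inhibition of all tested compounds plus 3 SD, cut at about 25% in these data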
RNase T1 inh: RNase T1 inhibitors, counter-screen for TPT1 inhibitor project, biochemical, fluorescence polarization. 83% of 2,400 active. RNase T1 cleavage, 1536-well. shares compounds with TPT1 inhibitor. AID 2153, 2009. inhibition, % at 5 µM;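 active means inhibition above the solvent-only control well mean plus 3 SD, limit set per screening run, cut at about 23% in these data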;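 further: plate controls were DMSO wells with enzyme for no effect and wells without RNase T1 for full effect; inhibitors block cleavage so intact labeled substrate keeps polarization high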
Numbers without * were called inactive; . = no result given. Rows were chosen to be rich in hits. Some 1.3% of all compounds tested hit in one or more screens of this group.

SMILES	HNF4A DNA FP	Rpn11 inh	XiGFP reactiv	CSN inh	TPT1 inhibitor	aDG glyco up	TPT1 inh confirm	RNase T1 inh
Cc1cc(C)cc(-n2c(O)c(C=Nc3ccc(N4CCOCC4)cc3)c(=O)[nH]c2=S)c1	-1.1	30.4	0.0	11.9	35.3*	0.2	57.4*	72.5*
Cc1ccccc1N1C(=O)NC(=O)/C(=C\c2cc(Br)c(N3CCOCC3)o2)C1=O	134.9	.	0.2	102.5	95.9*	-0.2	140.9*	139.7*
Cc1cccc(N2C(=O)/C(=C/c3ccc(N4CCN(C)CC4)o3)C(=O)NC2=S)c1C	84.2*	.	0.1	122.6	83.0*	1.4	121.2*	121.1*
COCC#Cc1ccc([C@H]2[C@H](CO)N3CCCCN(C(=O)Cc4ccccn4)C[C@@H]23)cc1	.	.	0.0	.	.	.	.	.
O=c1[nH]c(=O)n(Cc2ccccc2)c(O)c1C=NCCCn1ccnc1	19.6	15.7	.	8.9	48.3*	-0.3	34.8*	44.9*
O=C(C(=O)N1CCOCC1)c1cn(CCCOc2ccccc2)c2ccccc12	-0.1	-9.4	0.8	-7.9	-0.1	-0.1	.	.
O=c1[nH]c(=S)n(-c2ccc(Br)cc2)c(O)c1C=Nc1ccc(N2CCOCC2)cc1	6.7	-119.5	0.0	-4.1	-33.8	-0.2	.	.
O=C(Cc1ccncc1)N1CCCCN2[C@H](CO)[C@@H](c3ccc(C#Cc4ccccc4F)cc3)[C@@H]2C1	.	.	0.0	.	.	.	.	.
CN1C(=O)C(=Cc2ccc(N3CCCCCC3)o2)C(=O)N(C)C1=S	148.5	.	.	164.2	139.7*	-0.5	118.4*	121.5*
COc1ccc(OC(=O)N(C)C[C@@H]2OCc3ccccc3-c3c(n(C)c4ccccc34)C(=O)N([C@@H](C)CO)C[C@@H]2C)cc1	.	.	-0.1	.	.	.	.	.
N#CC(C#N)=Cc1ccc(O)c(O)c1	-4.1	-3.4	-0.1	5.0	-1.2	-0.1	.	.
C/C=C/c1ccc([C@@H]2[C@H](CO)N3CCCCN(C(=O)Cc4ccncc4)C[C@@H]23)cc1	.	.	0.2	.	.	.	.	.
O=c1c2ccccc2nc(/C=C/c2ccccc2)n1-c1ccc(O)cc1	3.6	-6.8	0.2	2.8	-4.6	0.1	.	.
C=CCn1c(O)c(C=NCCN2CCNCC2)c(=O)[nH]c1=O	2.6	0.3	.	-7.1	4.8	-0.2	.	.
COC(=O)[C@@H]1[C@@H](CO)[C@@H]2Cn3c(cccc3=O)[C@H]1N2C(=O)C1CC1	.	.	0.2	.	.	.	.	.
O=c1c2ccccc2nc(/C=C/c2ccc(O)c(O)c2)n1-c1ccccc1	15.6	.	0.1	21.9	46.3*	-0.3	48.7*	56.7*
CCCNC(=O)N1[C@@H]2Cn3c(ccc(-c4cccc(C(=O)N(C)C)c4)c3=O)[C@H]1[C@@H](C(=O)O)[C@@H]2CO	.	.	0.6	.	.	.	.	.
O=c1[nH]c(=O)n(-c2cccc(Cl)c2)c(O)c1/C=N/c1ccccn1	10.7	9.9	.	2.5	30.0*	0.0	18.3	24.2*
Cc1ccccc1N1C(=O)NC(=O)/C(=C/c2ccc(N3CCOCC3)o2)C1=O	107.9*	.	0.1	131.7	123.4*	0.2	135.8*	137.8*
O=c1[nH]c(=S)n(-c2ccccc2F)c(O)c1C=Nc1ccc(N2CCOCC2)cc1	1.7	10.3	0.0	1.1	33.0*	-0.4	46.8*	60.0*
O=C(O)[C@H]1[C@H](CO)[C@H]2Cn3c(ccc(-c4ccncc4)c3=O)[C@@H]1N2C(=O)C1CC1	.	.	0.0	.	.	.	.	.
Cc1cccc(-n2c(O)c(/C=C/C=Nc3ccccc3)c(=O)[nH]c2=O)c1	163.4	.	0.7	8.1	182.6*	-0.1	186.9*	172.8*
